{"source": "paper PMC10586521", "about": "(Journal of medicinal chemistry, 2023)", "assay_type_in_all_cases": "cell-based", "key": {"[1]": {"system": "HCT116 colorectal carcinoma cells", "assay": "MTS cell viability / cell growth inhibition assay in HCT116 cells", "conditions": "for fold less effective (GI50) compared to 17S-FD-895 / fold loss in cell growth inhibitory activity (GI50) compared to 1: HCT116 cells, 72 h; for fold less effective (GI50) compared to 17S-FD-895: comparator printed as 17S-FD-895 (1a); for GI50: Homo sapiens, HCT-116, 72 h; for fold loss in cell growth inhibitory activity (GI50) compared to 1: relative to FD-895 (1); for fold loss in activity: comparator not stated, side chain terminus modification"}, "PLK-1": {"system": "PLK-1", "assay": "qRT-PCR splice modulation, PLK-1 exon skipping/expression in HCT116 cells", "conditions": "for PLK-1 expression/splicing: HCT116, 24 h, 100-500 nM; for effect on exon 3 inclusion in PLK-1: HCT116, 4 h, ~20 times GI50", "in_short": "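HCT116 (ATCC, mycoplasma-tested, ≤5 passages) in supplemented McCoy's 5a with 0.5% DMSO, exposed 4 h or 24 h (100, 250, 500 nM); untreated control. Total RNA isolated, 1 μg DNase I-treated, cDNA made; qPCR on 5 ng cDNA with primers for intron retention/exon skipping. Cycling: 95 °C 10 min; 40× (95 °C 30 s, 55 °C 60 s, 72 °C 60 s). 2−ΔΔCT vs GAPDH, untreated set to 1.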"}, "SF2": {"system": "SF2", "assay": "qRT-PCR, SF2 RNA expression in HCT116 cells", "conditions": "for down regulation of SF2 expression: HCT116, 4 h, ~20 times GI50; for SF2 expression: HCT116, 24 h, 100-500 nM"}, "HCT116 tumor cells": {"system": "HCT116 tumor cells", "assay": "qRT-PCR splice modulation, overall profile over the gene panel in HCT116 cells", "conditions": "HCT116, 24 h, 100, 250 and 500 nM"}, "DNAJB1": {"system": "DNAJB1", "assay": "qRT-PCR splice modulation, DNAJB1 intron retention in HCT116 cells", "conditions": "for DNAJB1 intron 2 retention: HCT116, 4 h, ~20 times GI50, relative to 1; for DNAJB1 intron retention: HCT116, 24 h, 100-500 nM, compared to 1"}, "SF3A1": {"system": "SF3A1", "assay": "qRT-PCR splice modulation, SF3A1 intron retention in HCT116 cells", "conditions": "for SF3A1 intron 6 retention: HCT116, 4 h, ~20 times GI50, relative to 1; for SF3A1 intron retention: HCT116, 24 h, 100-500 nM, compared to 1"}, "SF3B2": {"system": "SF3B2", "assay": "qRT-PCR splice modulation, SF3B2 intron retention in HCT116 cells"}, "SF3A3": {"system": "SF3A3", "assay": "qRT-PCR splice modulation, SF3A3 intron retention in HCT116 cells", "conditions": "HCT116, 24 h, 100-500 nM, compared to 1", "in_short": "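HCT116 cells (ATCC, mycoplasma-tested, ≤5 passages), supplemented McCoy's 5a with 0.5% DMSO, treated 24 h at 100, 250 or 500 nM; untreated cells as control. Total RNA extracted, 1 μg DNase I-treated, converted to cDNA; qPCR on 5 ng cDNA using intron-retention primers, 95 °C 10 min then 40 cycles 95/55/72 °C. Levels by 2−ΔΔCT relative to GAPDH, untreated = 1.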"}, "AURKA": {"system": "AURKA", "assay": "qRT-PCR splice modulation, AURKA exon skipping/expression in HCT116 cells", "conditions": "HCT116, 24 h, 100-500 nM"}, "[2]": {"conditions": "HCT116, 4 h, ~20 times GI50, compared to 1"}, "[3]": {"conditions": "HCT116, 24 h, 100-500 nM, compared to 1"}}, "data": [{"compound": "CC[C@H](OC)[C@@H](C)[C@H]1O[C@@H]1[C@@H](O)[C@H](C)/C=C/C=C(\\C)[C@H]1OC(=O)C[C@H](O)CC[C@@](C)(O)[C@H](OC(C)=O)/C=C/[C@@H]1C", "note": "[Compound 1h, 7R,17S-FD-895]", "values": [{"measurement": "fold less effective (GI50) compared to 17S-FD-895", "setting": "[1]", "result": 318, "unit": "fold"}]}, {"compound": "CC[C@H](OC)[C@@H](C)[C@H]1O[C@@H]1[C@H](O)[C@H](C)/C=C/C=C(\\C)[C@H]1OC(=O)C[C@H](O)CC[C@@](C)(O)[C@@H](OC(C)=O)/C=C/[C@@H]1C", "note": "[Compound 1, FD-895]", "values": [{"measurement": "GI50", "setting": "[1]", "result": "< 0.01", "unit": "µM"}, {"measurement": "PLK-1 expression/splicing", "setting": "PLK-1", "result": "weak efficacy"}, {"measurement": "down regulation of SF2 expression", "setting": "SF2", "result": "highest efficacy"}, {"measurement": "SF2 expression", "setting": "SF2", "result": "weak efficacy"}, {"measurement": "overall splicing activity over the genes tested", "setting": "HCT116 tumor cells", "result": "altered the splicing of nearly all genes tested"}]}, {"compound": "CC[C@H](OC)[C@@H](C)[C@H]1O[C@@H]1[C@H](OC)[C@H](C)/C=C/C=C(\\C)[C@H]1OC(=O)C[C@H](O)CC[C@@](C)(O)[C@@H](OC(C)=O)/C=C/[C@@H]1C", "note": "[Compound 1e, 17-methoxy-FD-895]", "values": [{"measurement": "DNAJB1 intron 2 retention", "setting": "DNAJB1", "result": "highest level of intron retention"}, {"measurement": "SF3A1 intron 6 retention", "setting": "SF3A1", "result": "more effective than 1"}, {"measurement": "SF3B2 intron retention", "setting": "SF3B2; [2]", "result": "improved efficacy"}, {"measurement": "overall splicing activity over the genes tested", "setting": "HCT116 tumor cells", "result": "comparable or slightly reduced splice modulatory activity"}]}, {"compound": "CC[C@H](OC)[C@@H](C)[C@H]1O[C@@H]1[C@H](O)[C@H](C)/C=C/C=C(\\C)[C@H]1OC(=O)C[C@@H](O)CC[C@@](C)(O)[C@@H](OC(C)=O)/C=C/[C@@H]1C", "note": "[Compound 1a, 3S-FD-895]", "values": [{"measurement": "GI50", "setting": "[1]", "result": "< 0.01", "unit": "µM"}, {"measurement": "DNAJB1 intron 2 retention", "setting": "DNAJB1", "result": "highest level of intron retention"}, {"measurement": "SF3A1 intron 6 retention", "setting": "SF3A1", "result": "more effective than 1"}, {"measurement": "SF3B2 intron retention", "setting": "SF3B2; [2]", "result": "improved efficacy"}, {"measurement": "effect on exon 3 inclusion in PLK-1", "setting": "PLK-1", "result": "most potent effect"}]}, {"compound": "CC[C@H](OC)[C@@H](C)[C@H]1O[C@@H]1[C@@H](OC)[C@H](C)/C=C/C=C(\\C)[C@H]1OC(=O)C[C@H](O)CC[C@@](C)(O)[C@@H](OC(C)=O)/C=C/[C@@H]1C", "note": "[Compound 1f, 17-methoxy-17S-FD-895]", "values": [{"measurement": "fold loss in cell growth inhibitory activity (GI50) compared to 1", "setting": "[1]", "result": 21, "unit": "fold"}, {"measurement": "SF3A1 intron 6 retention", "setting": "SF3A1", "result": "more effective than 1"}]}, {"compound": "CC[C@H](OC)[C@@H](C)[C@H]1O[C@@H]1[C@@H](O)[C@H](C)/C=C/C=C(\\C)[C@H]1OC(=O)C[C@@H](O)CC[C@@](C)(O)[C@@H](OC(C)=O)/C=C/[C@@H]1C", "note": "[Compound 1g, 3S,17S-FD-895]", "values": [{"measurement": "fold less effective (GI50) compared to 17S-FD-895", "setting": "[1]", "result": 52, "unit": "fold"}, {"measurement": "fold loss in cell growth inhibitory activity (GI50) compared to 1", "setting": "[1]", "result": 75, "unit": "fold"}, {"measurement": "DNAJB1 intron 2 retention", "setting": "DNAJB1", "result": "highest level of intron retention"}, {"measurement": "DNAJB1 intron retention", "setting": "DNAJB1", "result": "expected loss in intron retention"}, {"measurement": "SF3A1 intron retention", "setting": "SF3A1", "result": "expected loss in intron retention"}, {"measurement": "SF3B2 intron retention", "setting": "SF3B2; [2]", "result": "improved efficacy"}, {"measurement": "SF3B2 intron retention", "setting": "SF3B2; [3]", "result": "expected loss in intron retention"}, {"measurement": "PLK-1 expression/splicing", "setting": "PLK-1", "result": "reduced PLK-1 expression"}, {"measurement": "down regulation of SF2 expression", "setting": "SF2", "result": "highest efficacy"}, {"measurement": "SF2 expression", "setting": "SF2", "result": "reduced ability to inhibit SF2 expression"}, {"measurement": "SF3A3 intron retention", "setting": "SF3A3", "result": "comparable intron retention"}]}, {"compound": "CC[C@H](OC)[C@@H](C)[C@H]1O[C@@H]1[C@H](O)[C@H](C)/C=C/C=C(\\C)[C@H]1OC(=O)C[C@H](O)CC[C@@](C)(O)[C@H](OC(C)=O)/C=C/[C@@H]1C", "note": "[Compound 1b, 7R-FD-895]", "values": [{"measurement": "fold loss in cell growth inhibitory activity (GI50) compared to 1", "setting": "[1]", "result": 300, "unit": "fold"}, {"measurement": "effect on exon 3 inclusion in PLK-1", "setting": "PLK-1", "result": "most potent effect"}, {"measurement": "overall splicing activity over the genes tested", "setting": "HCT116 tumor cells", "result": "loss of splicing activity"}]}, {"compound": "CC[C@@H](OC)[C@H](C)[C@H]1O[C@@H]1[C@@H](O)[C@H](C)/C=C/C=C(\\C)[C@H]1OC(=O)C[C@H](O)CC[C@@](C)(O)[C@@H](OC(C)=O)/C=C/[C@@H]1C", "note": "[Compound 1j, 17S,20S,21R-FD-895]", "values": [{"measurement": "fold loss in activity", "setting": "[1]", "result": 100, "unit": "fold"}, {"measurement": "SF3A1 intron 6 retention", "setting": "SF3A1", "result": "more effective than 1"}, {"measurement": "AURKA expression", "setting": "AURKA", "result": "reducing the expression of AURKA at 500 nM"}, {"measurement": "overall splicing activity over the genes tested", "setting": "HCT116 tumor cells", "result": "splicing profile comparable to 1i"}]}, {"compound": "CC[C@H](OC)[C@@H](C)[C@@H]1O[C@H]1[C@@H](O)[C@H](C)/C=C/C=C(\\C)[C@H]1OC(=O)C[C@H](O)CC[C@@](C)(O)[C@@H](OC(C)=O)/C=C/[C@@H]1C", "note": "[Compound 1i, 17S,18S,19S-FD-895]", "values": [{"measurement": "fold loss in activity", "setting": "[1]", "result": 100, "unit": "fold"}, {"measurement": "SF3A1 intron 6 retention", "setting": "SF3A1", "result": "more effective than 1"}, {"measurement": "PLK-1 expression/splicing", "setting": "PLK-1", "result": "increased the RNA expression"}, {"measurement": "overall splicing activity over the genes tested", "setting": "HCT116 tumor cells", "result": "drastic reduction in splicing activity"}]}, {"compound": "CC[C@H](OC)[C@@H](C)[C@H]1O[C@@H]1[C@H](O)[C@H](C)/C=C/C=C(\\C)[C@@H]1OC(=O)C[C@H](O)CC[C@@](C)(O)[C@@H](OC(C)=O)/C=C/[C@H]1C", "note": "[Compound 1c, 10R,11R-FD-895]", "values": [{"measurement": "fold loss in cell growth inhibitory activity (GI50) compared to 1", "setting": "[1]", "result": "21,700 fold"}]}, {"compound": "CC[C@H](OC)[C@@H](C)[C@H]1O[C@@H]1[C@@H](O)[C@H](C)/C=C/C=C(\\C)[C@H]1OC(=O)C[C@H](O)CC[C@@](C)(O)[C@@H](OC(C)=O)/C=C/[C@@H]1C", "note": "[Compound 1d, 17S-FD-895]", "values": [{"measurement": "GI50", "setting": "[1]", "result": "< 0.01", "unit": "µM"}, {"measurement": "DNAJB1 intron retention", "setting": "DNAJB1", "result": "decreased level of intron retention"}, {"measurement": "SF3A1 intron retention", "setting": "SF3A1", "result": "dose dependent-increase intron retention"}, {"measurement": "SF3B2 intron retention", "setting": "SF3B2; [3]", "result": "dose dependent-increase intron retention"}, {"measurement": "PLK-1 expression/splicing", "setting": "PLK-1", "result": "decreased effect"}, {"measurement": "SF2 expression", "setting": "SF2", "result": "decreased effect"}]}]}
